According to ChEMBL document CHEMBL1151709, “Antileishmanial constituents of the Panamanian endophytic fungus Edenia sp” (J Nat Prod, 2008):

How the values were obtained:
[1] = Therapeutic index, ratio of IC50 for african green monkey Vero cells to IC50 for Leishmania donovani LD-1S/MHOM/SD/00-strain 1S amastigotes; assay type: cell-based; conditions: read-out: Ratio IC50
In short: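 Therapeutic window calculated as Vero-cell IC50 (MTT cytotoxicity) divided by IC50 against axenic L. donovani amastigotes (PicoGreen growth/survival assay).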

[2] = test system: Vero; test: Cytotoxicity against african green monkey Vero cells by MTT assay; assay type: cell-based; conditions: Chlorocebus sabaeus
[3] = test system: Leishmania donovani; test: Antileishmanial activity against Leishmania donovani LD-1S/MHOM/SD/00-strain 1S amastigotes; assay type: functional, organism-based
In short: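 Axenic (cell-free) L. donovani amastigotes; parasite growth and survival read with PicoGreen. Single-concentration screen at 10 μg/mL in duplicate, expressed as % growth versus control; samples at ≤50% growth then tested at […], 0.08, 0.4, 2 and 10 μg/mL to derive IC50. Amphotericin B positive control.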

[4] = test system: Plasmodium falciparum; test: Antimalarial activity against Plasmodium falciparum; assay type: functional, organism-based
In short: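 Run per the authors' earlier protocol with chloroquine as positive control; duplicate wells at 10, 2, 0.4, 0.08 and 0.016 μg/mL.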

[5] = test system: Trypanosoma cruzi; test: Antitrypanosomal activity against Trypanosoma cruzi; assay type: functional, organism-based
In short: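 Buckner et al. protocol with nifurtimox as positive control; tested in duplicate at 10, 2, 0.4, 0.08 and 0.016 μg/mL.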

[6] = Leishmania donovani, 1S, read-out: IC50

Compound	IC50 [4]	IC50 [5]	selectivity ratio [1]	IC50 [2]	IC50 [3, 6]	IC50 [3]
O=C1C=CC(=O)C2=C1[C@@H](O)CCC21Oc2cccc3cccc(c23)O1	> 10 µM	> 10 µM	245	152 µM	620 nM	
C[C@@H]1[C@H](O)[C@@H](C)/C=C/C=C/C=C/C=C/C=C/C=C/C=C/[C@H](O[C@@H]2O[C@H](C)[C@@H](O)[C@H](N)[C@@H]2O)C[C@@H]2O[C@](O)(C[C@@H](O)C[C@@H](O)[C@H](O)CC[C@@H](O)C[C@@H](O)CC(=O)O[C@H]1C)C[C@H](O)[C@H]2C(=O)O [AMPHOTERICIN B]						0.07 µg/mL
COc1cc2c(c(OC)c1)C(C)=[N+](c1ccc(OC)c3c(OC)cc(C)cc13)[C@@H](C)C2.O=C([O-])C(F)(F)F [ANCISANCISTROCLADINIUM A]					0.722 µg/mL	
COc1cc2c(c(OC)c1)C(C)=[N+](c1ccc3cc(C)cc(OC)c3c1O)[C@@H](C)C2.O=C([O-])C(F)(F)F [ANCISTROCLADINIUM B]					1.1 µg/mL	
CC1CS(=O)(=O)CCN1/N=C/c1ccc([N+](=O)[O-])o1 (centres undefined) [NIFURTIMOX]		3 µg/mL				
O=C1C=C[C@]23Oc4ccc(O)c5c4[C@](CCC5=O)(Oc4cccc1c42)O3 [PREUSSOMERIN EG1]	16.5 µM	> 10 µM	75	9 µM	120 nM	

The next lines start with results.

IC50 [4]	IC50 [5]	Compound	selectivity ratio [1]	IC50 [2]	IC50 [3, 6]	IC50 [3]
> 10 µM	26.5 µM	Oc1cccc2c1[C@@H](O)CCC21Oc2cccc3cccc(c23)O1	18	150 µM	8400 nM	
> 10 µM	18.5 µM	O=C1CCC2(Oc3cccc4cccc(c34)O2)c2cccc(O)c21 [PALMARUMYCIN CP2]	41	162 µM	3930 nM	
> 10 µM	> 10 µM	O=C1CCC2(Oc3cccc4cccc(c34)O2)c2c(O)ccc(O)c21 [PALMARUMYCIN CP17]	130	174 µM	1340 nM	
